Results of several laboratories.
Protocols differ between the studies behind these lines.
Organism: Staphylococcus aureus
Read-out: microbial growth

| Structure (SMILES) | assay | system | setting | MIC |
| --- | --- | --- | --- | --- |
| C=CCn1c(-c2ccc([N+](=O)[O-])cc2)nc2ccc(C)cc21 | broth dilution | ATCC29213 MSSA |  | 32 µg/mL |
| CSc1ccc(/C=C/c2cc(/C=C3\Sc4ccccc4N3CCCN3CCCC3)c3ccccc3[n+]2C)cc1.[I-] | broth dilution | ATCCBAA44 |  | 32 µg/mL |
| COc1cccc(OC)c1C(=O)N[C@@H]1C(=O)N2[C@@H]1SC(C)(C)[C@@H]2C(=O)O |  | 156 | clinical isolate | 25 µM |
| OC(Cn1cncn1)(Cn1cncn1)c1ccc(F)cc1F | broth dilution | MB2865 |  | > 128 µg/mL |
| O=C1NC(=S)S/C1=C\c1ccc(-c2ccc(N(c3ccccc3)c3ccccc3)cc2)c2ccccc12 | broth dilution | ATCC25923 |  | 500 µg/mL |
| Nc1c(C(=O)Nc2ccc(C3=NCCN3)cc2)cccc1C(=O)Nc1ccc(C2=NCCN2)cc1 |  |  |  | > 64 µg/mL |
| Cc1cc(/C=C2\Sc3ccccc3N2CCCN2CCCCC2)c2ccccc2[n+]1C.[I-] | broth dilution | ATCCBAA44 |  | 8 µg/mL |
| C/C=C(\C)c1cc(OC(=O)c2c(C)c(Cl)c(O)c(Cl)c2O)c(C)c(O)c1C(=O)O | broth dilution | 16339 |  | > 64 µg/mL |
| C[C@@H](O)[C@H]1C(=O)N2C(C(=O)O)=C(S[C@@H]3CN[C@H](C(=O)N(C)C)C3)[C@H](C)[C@H]12 |  | MRSA |  | 32 µg/mL |
| CC1(C(=O)O)CCC(C(=O)Nc2ccc(Nc3ccccc3)cc2)C1(C)C (stereo not shown) |  |  |  | > 128 µg/mL |
| O=C(O)c1cn(C2CC2)c2cc(N3CCNCC3)c(F)cc2c1=O |  | ATCC43300 | drug-resistant strain | 0.31 µg/mL |
| O=C(O)CN1C(=O)/C(=C/c2c3ccccc3c(-c3ccc(N(c4ccccc4)c4ccccc4)cc3)c3ccccc23)SC1=S | broth dilution | ATCC6538 |  | > 1000 µg/mL |
| Fc1cc(-c2cccc3ncc(-c4cnn(C5CCNCC5)c4)nc23)cc(F)c1CN1CCOCC1 |  | NCTC8325 |  | > 30 µM |
| NC[C@@H]1O[C@H](O[C@H]2[C@@H](O)[C@H](O[C@@H]3[C@@H](O)[C@H](N)C[C@H](N)[C@H]3O[C@H]3O[C@H](CN)[C@@H](O)[C@H](O)[C@H]3N)O[C@@H]2CO)[C@H](N)[C@@H](O)[C@@H]1O |  | USA300 |  | 5 µg/mL |
| CC(C)Oc1c(NC(=O)c2ccc(NC(=O)[C@H](CC(N)=O)NC(=O)c3ccc(NC(=O)C(C)Sc4ccc(C#N)cc4)cc3)cc2)ccc(C(=O)Nc2ccc(C(=O)O)cc2)c1O (stereo partly shown) |  | ATCC29213 |  | > 64 µg/mL |
| CC1(C)S[C@@H]2[C@H](NC(=O)COc3ccccc3)C(=O)N2[C@H]1C(=O)O |  | MRSA | 18 h | > 128 µg/mL |
| CC(C)Oc1c(NC(=O)c2ccc(NC(=O)[C@H](CC(N)=O)NC(=O)c3ccc(NC(=O)c4ccc(C#N)cc4)cc3)cc2)ccc(C(=O)Nc2cc(C(=O)O)n(C)c2)c1O |  | ATCC29213 |  | 64 µg/mL |
| c1ccc2c(-c3cnn4cc(-c5ccc(N6CCNCC6)cc5)cnc34)ccnc2c1 |  | NCTC8325 |  | > 30 µM |
| Cc1cc(Cl)cc2sc(N(CCCn3ccnc3)C(=O)c3ccc[nH]3)nc12 |  | ATCC25923 |  | 1.3 µM |
| O=C1NN=C(N=Cc2ccc(O)cc2O)C1=NNn1c(-c2ccccc2)nc2ccccc2c1=O | broth dilution |  | 24 h | 107 µM |

| Structure (SMILES) | assay | system | setting | MIC |
| --- | --- | --- | --- | --- |
| Cc1ccc(C)n1-c1ccc(-c2nnc(-c3ccc(Br)cc3)[nH]2)cc1 | broth dilution | ATCC11632 | 18 h | 1 µg/mL |
| O=C(CCCCCCCCCC[P+](c1ccccc1)(c1ccccc1)c1ccccc1)Nc1ccc(O)c(O)c1.[Br-] | broth dilution | ATCC43300 MRSA | 18 h | 16 µg/mL |
| CC(=O)NCN1N=C(C)C(=NNn2c(-c3ccccc3)nc3ccccc3c2=O)C1=O | broth dilution |  | 24 h | 59.9 µM |
| Cc1ccc2nc(-c3ccc(N(C)C)cc3)[nH]c2c1 | broth dilution | ATCC29213 MSSA |  | 64 µg/mL |
| CSc1nc(C)c(Cl)c(O)n1 |  |  |  | > 128 µg/mL |
| COc1c(C)c(OC)c2c(c1C)OC(c1ccccc1)CC2=O (stereo not shown) | broth dilution | ATCC25923 |  | 5000 µg/mL |
| COc1cc2nccc(Oc3ccc(NC(=O)NC4CC4)c(Cl)c3)c2cc1C(N)=O |  | NCTC8325 |  | > 30 µM |
| CN[C@H](CC(C)C)C(=O)N[C@H]1C(=O)N[C@@H](CC(N)=O)C(=O)N[C@H]2C(=O)N[C@H]3C(=O)N[C@H](C(=O)N[C@H](C(=O)O)c4cc(O)cc(O)c4-c4cc3ccc4O)[C@H](O)c3ccc(c(Cl)c3)Oc3cc2cc(c3O[C@@H]2O[C@H](CO)[C@@H](O)[C@H](O)[C@H]2O[C@H]2C[C@](C)(N)[C@H](O)[C@H](C)O2)Oc2ccc(cc2Cl)[C@H]1O | broth dilution | CCARM3090 |  | 0.5 µg/mL |
| c1cncc(CN2CCC(n3ncc4c(N5CCOCC5)nc(-c5ccc6[nH]ccc6c5)nc43)CC2)c1 |  | NCTC8325 |  | > 30 µM |
| CC1(C)S[C@@H]2[C@H](NC(=O)[C@H](N)c3ccccc3)C(=O)N2[C@H]1C(=O)O | broth dilution | MRSA |  | 32 µg/mL |
| Cc1ccc2nc(-c3ccc(Cl)cc3)n(Cc3ccccc3Cl)c2c1 | broth dilution | ATCC29213 MSSA |  | 64 µg/mL |
| NC[C@H]1O[C@H](O[C@H]2[C@H](O)[C@@H](O[C@H]3O[C@H](CO)[C@@H](O)[C@H](N)[C@H]3O)[C@H](N)C[C@@H]2N)[C@H](N)C[C@@H]1O |  | 147 | clinical isolate | 6.25 µM |
| Cc1cccc(-c2[nH]c(C(C)(C)C)nc2-c2ccc3nccnc3c2)n1 |  | NCTC8325 |  | > 30 µM |
| Cc1ccc2nc(-c3ccc([N+](=O)[O-])cc3)n(Cc3ccc(Cl)cc3)c2c1 | broth dilution | ATCC29213 MSSA |  | 8 µg/mL |
| COc1cc(OC)c2cc(C(=O)NCc3ccc(C)cc3)cc(O)c2c1 | broth dilution | ATCC29213 MSSA |  | 32 µg/mL |
| C/C=C(\C)c1cc(O)c(C)c(OC(=O)c2c(C)c(Cl)c(O)c(Cl)c2O)c1 | broth dilution | 16162 |  | 2 µg/mL |
| CNc1cccc2cc(C(=O)NCCc3cccc(C(=O)O)c3)c(=O)[nH]c12 |  | ATCC29213 |  | > 64 µg/mL |
| CC(C)Oc1c(NC(=O)c2ccc(NC(=O)[C@H](CC(N)=O)NC(=O)c3ccc(NC(=O)c4ccc(NC(N)=O)cc4)cc3)cc2)ccc(C(=O)Nc2ccc(C(=O)O)cc2)c1O |  | ATCC29213 |  | 64 µg/mL |
| Fc1ccc(-c2nc3ccccc3[nH]2)cc1 | broth dilution | ATCC29213 MSSA |  | 256 µg/mL |
| Cc1ccccc1NCc1ccc(Oc2ccccn2)cc1 |  |  |  | 1.6 µg/mL |

| Structure (SMILES) | assay | system | setting | MIC |
| --- | --- | --- | --- | --- |
| CS(=O)(=O)c1cccc(-c2nnc(NC(=O)c3ccc(-c4ccccc4)cc3)o2)c1 |  |  |  | > 128 µg/mL |
| CC(C)Oc1c(NC(=O)c2ccc(NC(=O)[C@H](CC(N)=O)NC(=O)c3ccc(NC(=O)c4ccc([N+](=O)[O-])cc4)cc3)cc2)ccc(C(=O)Nc2ccc(C(=O)O)c(F)c2)c1O |  | ATCC29213 |  | 2 µg/mL |
| C=CCn1c(-c2ccc(OC)c(OC)c2)nc2ccccc21 | broth dilution | ATCC29213 MSSA |  | 128 µg/mL |
| COc1ncc(-c2ccc3nccc(-c4ccnnc4)c3c2)cc1NS(=O)(=O)c1ccc(F)cc1F |  | NCTC8325 |  | > 30 µM |
| C/C(=C\c1ccc(C#N)cc1)C(=O)Nc1ccc(C(=O)N[C@@H](CC(N)=O)C(=O)Nc2ccc(C(=O)Nc3ccc(C(=O)Nc4ccc(C(=O)O)cc4)c(O)c3OC(C)C)cc2)cc1 |  | ATCC29213 |  | 0.06 µg/mL |
| COc1ccc(-c2nc3ccc(C)cc3[nH]2)cc1O | broth dilution | ATCC29213 MSSA |  | 64 µg/mL |
| O=C1NC(=S)N/C1=C\c1ccc(-c2ccc(N(c3ccccc3)c3ccccc3)cc2)c2ccccc12 | broth dilution | ATCC43300 |  | > 1000 µg/mL |
| CCCCCC(=O)Oc1c(C)c(O)c(C(=O)/C=C/c2ccccc2)c(OC)c1C | broth dilution | ATCC25923 |  | > 5000 µg/mL |
| O=C(Nc1ccc(Nc2ccccc2)cc1)Nc1ccc(Cl)c(C(F)(F)F)c1 |  | NCTC8325 | 24 h | 3 µM |
| CN[C@H](CC(C)C)C(=O)N[C@H]1C(=O)N[C@@H](CC(N)=O)C(=O)N[C@H]2C(=O)N[C@H]3C(=O)N[C@H](C(=O)N[C@H](C(=O)O)c4cc(O)cc(O)c4-c4cc3ccc4O)[C@H](O)c3ccc(c(Cl)c3)Oc3cc2cc(c3O[C@@H]2O[C@H](CO)[C@@H](O)[C@H](O)[C@H]2O[C@H]2C[C@](C)(N)[C@H](O)[C@H](C)O2)Oc2ccc(cc2Cl)[C@H]1O | broth dilution | ATCC43300 |  | 1.96 µg/mL |
| COC(=O)Nc1ccc(-c2nc(N3CCOCC3)c3cnn(C4CCN(Cc5cccnc5)CC4)c3n2)cc1 |  | NCTC8325 |  | > 30 µM |
| O=C(O)c1cn(C2CC2)c2cc(N3CCNCC3)c(F)cc2c1=O | broth dilution | ATCC11632 | 18 h | < 5 µg/mL |
| CC(C)Oc1c(NC(=O)c2ccc(NC(=O)[C@H](CC(N)=O)NC(=O)c3ccc(NC(=O)c4cc(=O)c(O)c[nH]4)cc3)cc2)ccc(C(=O)Nc2ccc(C(=O)O)cc2)c1O |  | ATCC29213 |  | > 64 µg/mL |
| O=C(Nc1ncc([N+](=O)[O-])s1)C1CCCCC1 | broth dilution | MRSA |  | 125 µM |
| CSc1ccc(-c2nc3ccc(C)cc3[nH]2)cc1 | broth dilution | ATCC29213 MSSA |  | 16 µg/mL |
| O=C(O)CN1C(=O)/C(=C/c2ccc(-c3ccc(N(c4ccccc4)c4ccccc4)cc3)cc2)NC1=S | broth dilution | ATCC6538 |  | 1.95 µg/mL |
| C/C=C(\C)c1cc(O)c(C)c(OC(=O)c2c(C)cc(O)c(Cl)c2O)c1 | broth dilution | 745524 |  | 8 µg/mL |
| CCCCCCC#Cc1cncc(-c2nnc(SCc3ccc([N+](=O)[O-])o3)n2C)c1 |  | MRSA | drug-resistant strain | ≥ 20 µg/mL |
